From ChEMBL document CHEMBL1151714 (J Med Chem, 2008)
Activity calls are given as the source filed them. The rule behind the calls is not given here.

Assays:
[1] = molecular target: Baculoviral IAP repeat-containing protein 3 (Homo sapiens, UniProt Q13489); test: Displacement of fluorescently tagged SM5F from human cIAP-2 BIR3 expressed in Escherichia coli BL21 cells by fluorescence polarization assay
MDA-MB-231 [2] = test: cells; settings: Homo sapiens, MDA-MB-231, 96 h
Rattus norvegicus [3] = test: Bioavailability in Sprague-Dawley rat at 25 mg/kg, po; assay type: ADME, organism-based; settings: in vivo
In short: (§1)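 Rat pharmacokinetics after a single oral dose. Compounds were given at 25 or 30 mg/kg. Cmax, elimination half-life and AUC(0-∞) were determined, and oral bioavailability was calculated. Values are reported as mean ± deviation.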

Rattus norvegicus [4] = test: Half life in Sprague-Dawley rat at 25 mg/kg, po; assay type: ADME, organism-based; design: dose 25 mg/kg, route oral; settings: in vivo; in short: as §1
Rattus norvegicus [5] = test: AUC (0 to infinity) in Sprague-Dawley rat at 25 mg/kg, po; assay type: ADME, organism-based, Plasma; design: time infinity, dose 25 mg/kg, route oral; settings: in vivo
In short: (§2)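 Rats were given a single oral dose of 25 or 30 mg/kg. Maximum plasma concentration (Cmax), elimination half-life and AUC(0-∞) were derived. Oral bioavailability was also reported.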

Rattus norvegicus [6] = test: Cmax in Sprague-Dawley rat at 25 mg/kg, po; assay type: ADME, organism-based; design: dose 25 mg/kg, route oral; settings: in vivo
Rattus norvegicus [7] = test: Cmax in Sprague-Dawley rat at 30 mg/kg, po; assay type: ADME, organism-based; design: dose 30 mg/kg, route oral; settings: in vivo
Rattus norvegicus [8] = test: Half life in Sprague-Dawley rat at 30 mg/kg, po; assay type: ADME, organism-based; design: dose 30 mg/kg, route oral; settings: in vivo; in short: as §1
MDA-MB-231 [9] = test: Induction of caspase 3 processing in human MDA-MB-231 cells at 100 nM after 24 hrs by Western blotting; assay type: functional, cell-based
In short: (§3)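 MDA-MB-231 cells were exposed to a range of concentrations for 24 hours. Whole-cell levels of cIAP-1, cleaved PARP and cleaved caspase-3 were then probed by Western blot.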

MDA-MB-231 [10] = test: Reversal of human XIAP BIR3-mediated suppression of cytochrome c-induced caspase-3/-7 activity in human MDA-MB-231 cell lysate by cell free functional assay
In short: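 Caspase-3/-7 in cell lysates was activated by adding cytochrome c and dATP. Recombinant XIAP BIR3 protein at 0.5 μM was used to suppress activation, and recovery of caspase-3/-7 activity was measured across compound doses. Activity was read at the 30-minute time point and expressed relative to maximum activation.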

MDA-MB-231 [11] = test: Induction of cIAP1 degradation in human MDA-MB-231 cells at 10 nM after 24 hrs by Western blotting; assay type: functional, cell-based; in short: as §3
Rattus norvegicus [12] = test: AUC (0 to infinity) in Sprague-Dawley rat at 30 mg/kg, po; assay type: ADME, organism-based, Plasma; design: dose 30 mg/kg, route oral, time infinity; settings: in vivo; in short: as §2
Rattus norvegicus [13] = test: Bioavailability in Sprague-Dawley rat at 30 mg/kg, po; assay type: ADME, organism-based; settings: in vivo; in short: as §1
MDA-MB-231 [14] = test: Induction of PARP cleavage in human MDA-MB-231 cells at 100 nM after 24 hrs by Western blotting; assay type: functional, cell-based; in short: as §3

Baculoviral IAP repeat-containing protein 3, sequence (Q13489 whole entry): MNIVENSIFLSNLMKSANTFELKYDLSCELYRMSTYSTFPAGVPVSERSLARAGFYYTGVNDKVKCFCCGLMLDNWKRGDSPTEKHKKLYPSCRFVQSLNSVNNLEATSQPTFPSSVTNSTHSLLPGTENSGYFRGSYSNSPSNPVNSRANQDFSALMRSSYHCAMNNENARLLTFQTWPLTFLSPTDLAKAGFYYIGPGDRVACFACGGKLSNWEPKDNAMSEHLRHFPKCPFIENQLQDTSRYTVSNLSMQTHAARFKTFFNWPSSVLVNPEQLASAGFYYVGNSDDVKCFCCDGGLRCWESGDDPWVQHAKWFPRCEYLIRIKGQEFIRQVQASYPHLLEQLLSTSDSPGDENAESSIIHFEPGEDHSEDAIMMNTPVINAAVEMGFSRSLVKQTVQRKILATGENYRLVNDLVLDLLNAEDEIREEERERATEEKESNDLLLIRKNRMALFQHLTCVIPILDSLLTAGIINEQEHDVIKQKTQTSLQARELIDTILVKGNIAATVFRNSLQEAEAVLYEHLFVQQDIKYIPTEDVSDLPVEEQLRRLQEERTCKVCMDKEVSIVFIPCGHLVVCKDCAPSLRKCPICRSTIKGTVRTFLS

CN[C@@H](C)C(=O)N[C@H]1CN(Cc2ccccc2)CC[C@H]2CC[C@@H](C(=O)NC(c3ccccc3)c3ccccc3)N2C1=O
Ki [1]: 9.8 nM

CN[C@@H](C)C(=O)N[C@H]1CN(C)CC[C@H]2CC[C@@H](C(=O)NC(c3ccccc3)c3ccccc3)N2C1=O
Ki [1]: 17.5 nM

CN[C@@H](C)C(=O)N[C@H]1CNCC[C@H]2CC[C@@H](C(=O)NC(c3ccccc3)c3ccccc3)N2C1=O
IC50 (MDA-MB-231 [2]): 890 nM
Ki [1]: 4.6 nM

CN[C@@H](C)C(=O)N[C@H]1CCCC[C@H]2CC[C@@H](C(=O)NC(c3ccccc3)c3ccccc3)N2C1=O.Cl
F (Rattus norvegicus [3]): 14%
t1/2 (Rattus norvegicus [4]): 1.7 h
AUC (Rattus norvegicus [5]): 482 µg/L
Cmax (Rattus norvegicus [6]): 545 nM

CN[C@@H](C)C(=O)N[C@H]1CN(C(=O)Cc2ccccc2)CC[C@H]2CC[C@@H](C(=O)NC(c3ccccc3)c3ccccc3)N2C1=O.Cl
Cmax (Rattus norvegicus [7]): 532 nM
t1/2 (Rattus norvegicus [8]): 4.7 h
Activity (MDA-MB-231 [9]): Active
Activity (MDA-MB-231 [10]): Dose-dependent effect
Activity (MDA-MB-231 [11]): Active
AUC (Rattus norvegicus [12]): 1985 µg/L
F (Rattus norvegicus [13]): 24%
Activity (MDA-MB-231 [14]): Active
